Test results published in ChEMBL document CHEMBL3588803, “Design, synthesis and pharmacology of 1,1-bistrifluoromethylcarbinol derivatives as liver X receptor β-selective agonists” (Bioorg Med Chem Lett, 2015).

What was measured:
[1] = biological target: T1, Oxysterols receptor LXR-beta (Homo sapiens) (UniProt P55055); experiment: Agonist activity at LXRbeta (unknown origin) expressed in CHOK1 cells incubated for 24 hrs by GAL4-responsive luciferase reporter gene assay relative to 10 uM T0901317; assay type: cell-based; conditions: CHO-K1
T1 sequence (whole entry): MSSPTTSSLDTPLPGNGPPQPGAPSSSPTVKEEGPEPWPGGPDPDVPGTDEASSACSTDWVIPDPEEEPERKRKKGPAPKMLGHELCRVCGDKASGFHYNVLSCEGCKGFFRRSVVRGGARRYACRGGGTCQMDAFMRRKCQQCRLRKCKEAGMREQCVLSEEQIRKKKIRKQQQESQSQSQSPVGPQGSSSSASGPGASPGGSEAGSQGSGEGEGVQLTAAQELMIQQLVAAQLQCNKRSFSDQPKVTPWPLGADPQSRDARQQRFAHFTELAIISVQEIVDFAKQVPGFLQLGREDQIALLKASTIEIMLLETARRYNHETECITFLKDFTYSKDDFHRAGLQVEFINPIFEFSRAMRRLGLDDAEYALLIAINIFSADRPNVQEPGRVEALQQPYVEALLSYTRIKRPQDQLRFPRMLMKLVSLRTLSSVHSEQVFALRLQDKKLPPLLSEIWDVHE
In short: (§1)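 The GAL4-LXR LBD luciferase reporter was run in CHO-K1 cells. Cells were seeded at 20,000/well in HAM-F12 with 10% immobilized FBS and antibiotics for 24 h, then exposed to compound at 0.01, 0.1, 1, 10 and 30 µM for 24 h, with a Bright-Glo luminescence read-out. Values are means of two independent experiments.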

[2] = biological target: T2, Oxysterols receptor LXR-beta (Homo sapiens, UniProt P55055); experiment: Agonist activity at LXRbeta (unknown origin) expressed in CHOK1 cells incubated for 24 hrs by GAL4-responsive luciferase reporter gene assay; assay type: cell-based, CHO-K1
T2 sequence (P55055 whole entry): T1 sequence (whole entry)
In short: (§2)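 CHO-K1 cells carrying the GAL4-responsive pG5luc reporter and a GAL4-LXR LBD construct were seeded at 20,000 cells/well in HAM-F12 with 10% immobilized fetal bovine serum, penicillin G and streptomycin, at 37 °C and 5% CO2. After 24 h, compound was added at 0.01–30 µM for a further 24 h. Luminescence was read with Bright-Glo substrate. EC50 is the mean of two independent experiments.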

[3] = biological target: T3, Oxysterols receptor LXR-alpha (Homo sapiens) (UniProt Q13133); experiment: Agonist activity at LXRalpha (unknown origin) expressed in CHOK1 cells incubated for 24 hrs by GAL4-responsive luciferase reporter gene assay relative to 10 uM T0901317; assay type: cell-based; conditions: CHO-K1; in short: as §1
T3 sequence (whole entry): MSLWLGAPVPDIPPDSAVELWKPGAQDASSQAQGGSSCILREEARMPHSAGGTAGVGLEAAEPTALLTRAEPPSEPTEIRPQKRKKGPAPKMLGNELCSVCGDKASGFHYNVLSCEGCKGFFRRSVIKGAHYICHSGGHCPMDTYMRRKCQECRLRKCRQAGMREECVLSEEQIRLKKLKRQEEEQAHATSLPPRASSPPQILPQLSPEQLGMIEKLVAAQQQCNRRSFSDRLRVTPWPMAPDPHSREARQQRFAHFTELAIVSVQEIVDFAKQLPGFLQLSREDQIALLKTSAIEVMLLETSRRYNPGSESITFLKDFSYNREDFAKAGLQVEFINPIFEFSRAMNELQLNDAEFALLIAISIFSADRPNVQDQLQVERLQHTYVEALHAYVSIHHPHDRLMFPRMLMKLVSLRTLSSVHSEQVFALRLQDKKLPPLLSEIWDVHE

[4] = biological target: T4, Oxysterols receptor LXR-alpha (Homo sapiens, UniProt Q13133); experiment: Agonist activity at LXRalpha (unknown origin) expressed in CHOK1 cells incubated for 24 hrs by GAL4-responsive luciferase reporter gene assay; assay type: cell-based, CHO-K1; in short: as §2
T4 sequence (Q13133 whole entry): T3 sequence (whole entry)

[5] = Clearance in mouse hepatic microsomes; assay type: ADME; conditions: liver microsomes, read-out: CLH
[6] = Clearance in hamster hepatic microsomes; assay type: ADME; conditions: cricetinae, liver microsomes; read-out: CLH
[7] = Clearance in human hepatic microsomes; assay type: ADME; conditions: liver microsomes, read-out: CLH
Syrian golden hamster = experiment: Drug level in CE-2 chow diet-fed golden Syrian hamster treated with 100 mg/kg, po 3-(4-(4-(1,1,1,3,3,3-Hexafluoro-2-hydroxypropan-2-yl)-2,6-di-n-propylphenoxy)-butyl)-5-(4-(1-methylethoxy)phenyl)-5-methylimidazolidine-2,4-dione assessed as compound formation after 0.5 to 24 hrs by HPLC-LC-MS/MS method; assay type: ADME, organism-based, Mesocricetus auratus; conditions: in vivo
Hamster [8] = experiment: Hypolipidemic effect in Bio F1B hamster fed with high fat and cholesterol diet assessed as total cholesterol level at 10 mg/kg, po relative to control; assay type: functional, Cricetinae
Hamster [9] = experiment: Increase in ABCG5 gene expression in Bio F1B hamster intestine at 10 mg/kg, po; assay type: functional, Cricetinae
Hamster [10] = experiment: Hypolipidemic effect in Bio F1B hamster fed with high fat and cholesterol diet assessed as HDL-cholesterol level at 10 mg/kg, po relative to control; assay type: functional, Cricetinae
Hamster [11] = experiment: Increase in ABCA1 gene expression in Bio F1B hamster peripheral blood at 10 mg/kg, po; assay type: functional, Cricetinae
Hamster [12] = experiment: Increase in ABCA1 gene expression in Bio F1B hamster intestine at 10 mg/kg, po; assay type: functional, Cricetinae
Hamster [13] = experiment: Hypolipidemic effect in Bio F1B hamster fed with high fat and cholesterol diet assessed as LDL-cholesterol level at 10 mg/kg, po relative to control; assay type: functional, Cricetinae
Hamster [14] = experiment: Hypolipidemic effect in Bio F1B hamster fed with high fat and cholesterol diet assessed as lipid-accumulation area in aortic arch at 10 mg/kg, po relative to control; assay type: functional, Cricetinae
Hamster [15] = experiment: Effect in lipid profiles in Bio F1B hamster fed with high fat and cholesterol diet assessed as triglyceride level at 10 mg/kg, po relative to control; assay type: organism-based; conditions: cricetinae, in vivo
Hamster [16] = experiment: Increase in ABCG8 gene expression in Bio F1B hamster intestine at 10 mg/kg, po; assay type: functional, Cricetinae
[17] = biological target: T2, Oxysterols receptor LXR-beta; experiment: Agonist activity at LXRbeta (unknown origin)

Row | SMILES | Emax [1] | EC50 [2] | Emax [3] | EC50 [4] | also measured
1 | CCCc1cc(C(O)(C(F)(F)F)C(F)(F)F)cc(CCC)c1OCCCCN1C(=O)NC(CC)(c2ccc3c(c2)OCO3)C1=O (centres undefined) | 118% | 700 nM | 118% | 600 nM | –
2 | CCCc1cc(C(O)(C(F)(F)F)C(F)(F)F)ccc1OCCCCN1C(=O)NC(C)(c2ccc3c(c2)OCO3)C1=O (centres undefined) | 118% | 500 nM | 54% | 1700 nM | microsomal CLint [5]: 73 µL/min/mg; microsomal CLint [6]: 351 µL/min/mg; microsomal CLint [7]: 31 µL/min/mg
3 | CCCc1cc(C(O)(C(F)(F)F)C(F)(F)F)ccc1OCCCCN1C(=O)NC(CC)(c2ccc3c(c2)OCO3)C1=O (centres undefined) | 172% | 700 nM | 72% | 1500 nM | –
4 | CCCc1cc(C(O)(C(F)(F)F)C(F)(F)F)cc(CCC)c1OCCCC(=O)O | – | – | – | – | Drug metabolism (Syrian golden hamster): metabolite_detected
5 | CCCc1cc(C(O)(C(F)(F)F)C(F)(F)F)cc(CCC)c1OCCCCN1C(=O)NC(C)(c2ccc3c(c2)OCO3)C1=O (centres undefined) | 101% | 100 nM | 89% | 400 nM | –
6 | CCCc1cc(C(O)(C(F)(F)F)C(F)(F)F)ccc1OCCCCN1C(=O)NC(CCC)(c2ccc3c(c2)OCO3)C1=O (centres undefined) | 72% | 1300 nM | 42% | 2300 nM | –
7 | O=S(=O)(c1ccccc1)N(CC(F)(F)F)c1ccc(C(O)(C(F)(F)F)C(F)(F)F)cc1 [T091317] | – | – | – | – | Activity (Hamster [8]): 124%; fold change (FC) (Hamster [9]): 1.5; Activity (Hamster [10]): 76%; fold change (FC) (Hamster [11]): 1.3; fold change (FC) (Hamster [12]): 3.4; Activity (Hamster [13]): 75%; Activity (Hamster [14]): 40%; Activity (Hamster [15]): 251%; fold change (FC) (Hamster [16]): 1.4
8 | O=C(O)Cc1cccc(OCCCN(Cc2cccc(C(F)(F)F)c2Cl)CC(c2ccccc2)c2ccccc2)c1 | – | – | – | – | EC50 [17]: 400 nM
